The GI50 is the concentration giving 50% growth inhibition. A high value points to lower sensitivity of the cells. As usually defined, the ΔTm is the shift of the melting midpoint relative to a reference.

Here are results for nine molecules from ChEMBL document CHEMBL1157149, “Phosphonate-linked pyrrolo[2,1-c][1,4]benzodiazepine conjugates: synthesis, DNA-binding affinity and cytotoxicity” (2008).

Test [1] relates to PC-3. Briefly: Cytotoxicity against human PC3 cells after 48 hrs by SRB method. To be noted: PC-3, 48 h. Background: In SRB staining, fixed cells bind dye roughly in proportion to their protein.
The subject of test [2] is SiHa. Briefly: Cytotoxicity against human SiHa cells after 48 hrs by SRB method.
Test [3] has as its system DNA. Put plainly: Binding affinity to calf thymus DNA assessed as change in thermal stability at pH 7.0 after 18 hrs by thermal denaturation assay. In kind it is nucleic-acid assay. To be noted: Bos taurus. In short, it runs like this: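 CT-DNA duplex at 100 µM (in phosphate) with ligand at 20 µM (1:5 ligand/DNA molar ratio) in 10 mM sodium phosphate, 1 mM EDTA, pH 7.00; compound added from concentrated MeOH solution. Incubated at 37 °C for 18 h. Absorbance at 260 nm followed while heating at 1 °C/min over 40–90 °C. Tm taken from dA260/dT derivative maxima; ΔTm relative to DNA alone.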

Test [4] relates to MCF7. Put plainly: Cytotoxicity against human MCF7 cells after 48 hrs by SRB method. To be noted: MCF7, 48 h.
Test [5] is described as follows: Cytotoxicity against human GURAV cells after 48 hrs by SRB method.
In test [6] the test system is COLO 205. Put plainly: Cytotoxicity against human Colo205 cells after 48 hrs by SRB method. The conditions noted are these: COLO 205, 48 h.
In test [7] the test system is A2780. Put plainly: Cytotoxicity against human A2780 cells after 48 hrs by SRB method. The conditions noted are these: A2780, 48 h.
The nature of test [8]: Cytotoxicity against human DWD cells after 48 hrs by SRB method.
For test [9], the target named is T1, Type II restriction enzyme BamHI (Bacillus amyloliquefaciens) (UniProt P23940).
T1 sequence (whole entry): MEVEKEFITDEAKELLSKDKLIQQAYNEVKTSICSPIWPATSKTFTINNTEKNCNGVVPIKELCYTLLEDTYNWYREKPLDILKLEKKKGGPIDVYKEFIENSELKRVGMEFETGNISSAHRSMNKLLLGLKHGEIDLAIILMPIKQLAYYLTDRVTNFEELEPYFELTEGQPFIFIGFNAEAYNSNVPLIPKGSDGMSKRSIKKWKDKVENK
Put plainly: Inhibition of BamH1 assessed as inhibition of pBR322 DNA cleavage. The procedure, abridged:
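PBD stocks were 100 μM in DMSO. Plasmid pBR322 (500 ng, single BamHI site) was preincubated with compound in 16 μL for 16 h at 37 °C. BamHI (20 U) and its buffer were then added to 20 μL, and digestion ran 1 h at 37 °C. Cut and uncut forms were resolved on 1% agarose in TAE (80 V, 2 h) and stained with ethidium bromide.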

Test [10] concerns KB. Briefly: Cytotoxicity against human KB cells after 48 hrs by SRB method.
Test [11] relates to A549. Put plainly: Cytotoxicity against human A549 cells after 48 hrs by SRB method. To be noted: A549, 48 h.
For test [12], the system named is HL-60. Put plainly: Cytotoxicity against human HL60 cells after 48 hrs by SRB method. To be noted: HL-60, 48 h.
The nature of test [13]: Cytotoxicity against human lung cancer cells after 24 hrs by SRB method. The test is classed as functional. The conditions noted are these: Cancer cell lines.
The nature of test [14]: Cytotoxicity against human ovarian cancer cells after 24 hrs by SRB method. The test is classed as functional. The conditions noted are these: Cancer cell lines.
Test [15] deals with SR. Put plainly: Cytotoxicity against human SR cells after 24 hrs by SRB method. In kind it is functional.
Test [16] in a line: Cytotoxicity against human leukemia cells after 24 hrs by SRB method. In kind it is functional. The conditions noted are these: Leukemia cell, read-out: pTGI (converted).
The test system of test [17] is RPMI-8226. Put plainly: Cytotoxicity against human RPMI8226 cells after 24 hrs by SRB method. The test is classed as functional. The conditions noted are these: RPMI-8226, 24 h.
Test [18] concerns K562. Put plainly: Cytotoxicity against human K562 cells after 48 hrs by SRB method. The conditions noted are these: K562, 48 h.
For test [19], the system named is MOLT-4. Put plainly: Cytotoxicity against human MOLT4 cells after 24 hrs by SRB method. The test is classed as functional. The conditions noted are these: MOLT-4, 24 h.
A short description of test [20]: Cytotoxicity against human melanoma cancer cells after 24 hrs by SRB method. In kind it is functional. To be noted: Melanoma cell.
Test [21] is described as follows: Cytotoxicity against human colon cancer cells after 24 hrs by SRB method. In kind it is functional. The conditions noted are these: Cancer cell lines.
Test [22] can be described thus: Cytotoxicity against human renal cancer cells after 24 hrs by SRB method. In kind it is functional. To be noted: Cancer cell lines.
Test [23] can be described thus: Cytotoxicity against human CNS cancer cells after 48 hrs by SRB method. To be noted: Cancer cell lines.
Test [24] concerns CCRF-CEM. Briefly: Cytotoxicity against human CCRF-CEM cells after 48 hrs by SRB method. To be noted: read-out: pLC50 (the source's name) (converted).
The nature of test [25]: Cytotoxicity against human leukemia cells after 48 hrs by SRB method. To be noted: Leukemia cell.
Test [26] relates to CCRF-CEM. Put plainly: Cytotoxicity against human CCRF-CEM cells after 24 hrs by SRB method. In kind it is functional.
Test [27] in a line: Cytotoxicity against human breast cancer cells after 24 hrs by SRB method. In kind it is functional. The conditions noted are these: Cancer cell lines.
A short description of test [28]: Cytotoxicity against human prostate cancer cells after 24 hrs by SRB method. The test is classed as functional. The conditions noted are these: Cancer cell lines.
Where [29] appears, read: read-out: pLC50 (the source's name) (converted).

Each structure is given as a SMILES string. The source made the active and inactive calls. The calls are words filed in the database; no cut-off is given here.

In the case of `CCOP(=O)(CCCN1CCN(CCCCCOc2cc3c(cc2OC)C(=O)N2CCC[C@H]2C=N3)CC1)OCC`, the GI50 in test [1] worked out at 30.5 µM; in test [2] it was 2.46 µM; in [4], 2.21 µM; in [5], 2.18 µM; in [6], 2.39 µM; in test [7], 2.02 µM. The same molecule showed a GI50 in test [8] of 0.18 µM. For the same molecule, in test [3], the ΔTm amounted to 10 °C. Moreover, in [9], the outcome was Active.
Consider `CCOP(=O)(CCCN1CCN(CCCCOc2cc3c(cc2OC)C(=O)N2CCC[C@H]2C=N3)CC1)OCC`, for which the shift in melting temperature (ΔTm) in test [3] was 7.1 °C.
Regarding `CCOP(=O)(CCCOc1cc2c(cc1OC)C(=O)N1CCC[C@H]1C=N2)OCC`, the GI50 in [2] stood at 2.1 µM; in test [10], 2.11 µM; in test [4], 2.02 µM; in test [8], 2.2 µM. Moreover, the ΔTm in test [3] stood at 4.5 °C.
As for `COc1cc2c(cc1O)N=C[C@@H]1CCCN1C2=O`, the ΔTm in [3] is 0.7 °C.
With `COc1cccc2c1C(=O)c1c(O)c3c(c(O)c1C2=O)C[C@@](O)(C(=O)CO)C[C@@H]3O[C@H]1C[C@H](N)[C@H](O)[C@H](C)O1` [DOXORUBICIN], the GI50 in test [2] was 0.18 µM; in test [10] it was 0.17 µM; in [4], 0.18 µM; in test [5], 0.17 µM; in test [6], 0.14 µM; in [7], 0.17 µM. For the same molecule, the 50% growth inhibitory concentration (GI50) in test [8] was 0.11 µM.
As to `CCOP(=O)(CCN1CCN(CCCCCOc2cc3c(cc2OC)C(=O)N2CCC[C@H]2C=N3)CC1)OCC`, the GI50 is 2.64 µM in [11]; 1.98 µM in [1]; 1.82 µM in test [12]; 10 µM in [13]; 13.8 µM in test [14]; 1.38 µM in test [15]. The GI50 in test [2] is 0.21 µM; in test [17] it was 2.29 µM; in test [10] it was 1.92 µM; in test [4], 2.01 µM; in test [5] it was 0.17 µM; in test [6], 1.87 µM. In addition, the 50% growth inhibitory concentration (GI50) was 2.34 µM in test [18]; 2.14 µM in [19]; 7.76 µM in [20]; 10 µM in [21]; 0.17 µM in test [7]; 9.77 µM in test [22]. Besides, the GI50 in [23] is 3.02 µM; in test [25] it was 1.95 µM; in [26], 1.91 µM; in [27], 5.62 µM; in test [28] it was 17.8 µM. In addition, the CC50 in [12] (setting [29]) was more than 100 µM; in test [13] (setting [29]) it was 100 µM; in [14] (setting [29]), 100 µM; in [15] (setting [29]) it was 30.9 µM; in test [17] (setting [29]) it was more than 100 µM; in test [18] (setting [29]), more than 100 µM. For the same molecule, the CC50 in [19] (setting [29]) is more than 100 µM; in test [20] (setting [29]), 81.3 µM; in test [21] (setting [29]) it was 93.3 µM; in [22] (setting [29]), 95.5 µM; in [23] (setting [29]) it was 89.1 µM; in test [24] it was more than 100 µM. Also, the CC50 in test [25] (setting [29]) was 100 µM; in test [27] (setting [29]), 95.5 µM; in test [28] (setting [29]), 100 µM. Moreover, the TGI was 8.32 µM in test [12] (read-out: pTGI (converted)); 45.7 µM in test [13] (read-out: pTGI (converted)); 55 µM in test [14] (read-out: pTGI (converted)); 4.27 µM in test [15] (read-out: pTGI (converted)); 12.3 µM in test [16]; more than 100 µM in test [18] (read-out: pTGI). Also, the TGI in test [19] (read-out: pTGI (converted)) is 6.31 µM; in [20] (read-out: pTGI (converted)) it was 30.2 µM; in test [21] (read-out: pTGI (converted)), 46.8 µM; in [22] (read-out: pTGI (converted)) it was 53.7 µM; in test [23] (read-out: pTGI (converted)), 30.2 µM; in test [27] (read-out: pTGI (converted)) it was 33.1 µM. Moreover, in [28] (read-out: pTGI (converted)), the TGI was 63.1 µM. Moreover, the ΔTm in test [3] amounted to 7.2 °C. Besides, in [9], the outcome was Active.
As to `CCOP(=O)(CCN1CCN(CCCOc2cc3c(cc2OC)C(=O)N2CCC[C@H]2C=N3)CC1)OCC`, the ΔTm in test [3] was 9 °C. In addition, the result in test [9] was Active.
Consider `CCOP(=O)(CCCN1CCN(CCCOc2cc3c(cc2OC)C(=O)N2CCC[C@H]2C=N3)CC1)OCC`, for which, in test [3], the ΔTm worked out at 9.9 °C. For the same molecule, the result in test [9] was Active.
Regarding `COc1cc2c(cc1OCCCN1CCN(C)CC1)N=C[C@@H]1CCCN1C2=O`, the ΔTm in test [3] turned out to be 6.9 °C.
